By ΔTm is commonly meant the shift of the melting midpoint relative to a reference.

These results are taken from ChEMBL document CHEMBL1137143, “Synthesis of C8-linked pyrrolo[2,1-c][1,4]benzodiazepine-acridone/acridine hybrids as potential DNA-binding agents” (Bioorg Med Chem Lett, 2004).

The subject of one test is A498. The test can be described thus: In vitro cytotoxicity was determined against A498 cell line. It is filed as functional. Conditions: Homo sapiens, read-out: LC50 (the source's name).
For test [1], the system named is Nucleic Acid. The test can be described thus: (§1) DNA-binding ability was determined by thermal denaturation method using calf thymus (CT) DNA; expressed as Delta Tm after 0 hr. Type of test: functional. To be noted: Bos taurus. Summed up: (§2)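 Thermal melting of CT-DNA, 100 µM, with ligand at 20 µM (1:5 PBD:DNA molar ratio) in 10 mM sodium phosphate + 1 mM EDTA, pH 7.00; incubated at 37 °C for 0 h or 18 h before melting. ΔTm taken relative to DNA alone, whose Tm is a mean of 10 separate determinations.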

For test [2], the system named is Nucleic Acid. The test can be described thus: (§3) DNA-binding ability was determined by thermal denaturation method using calf thymus (CT) DNA; expressed as Delta Tm after 18 hr. It is filed as functional. To be noted: Bos taurus. In short, it runs like this: as §2
For another test, the system named is M14. Briefly: In vitro cytotoxicity was determined against M14 cell line. It is filed as functional. Conditions: Homo sapiens, read-out: LC50 (the source's name).
The next test concerns NCI-H23. Briefly: In vitro cytotoxicity was determined against NCI-H23 cell line. To be noted: Homo sapiens, read-out: LC50 (the source's name). It is filed as functional.
The test system of another test is UACC-62. Briefly: In vitro cytotoxicity was determined against UACC-62 cell line. It is filed as functional. To be noted: Homo sapiens, read-out: LC50 (the source's name).
For test [3], the species on record is Bos taurus. The test is described as §1. Type of test: functional, organism-based. In short, it runs like this:
as §2

The species entered for test [4] is Bos taurus. The test is described as §3. Type of test: functional, organism-based. In short, it runs like this:
as §2

In the case of `COc1cc2c(cc1OCCCNC(=O)c1cccc3c(O)c4ccccc4nc13)N=C[C@@H]1CCCN1C2=O`, the CC50 in the test on A498 was 50 nM; with M14, < 10 nM; with NCI-H23, 70 nM; in the test on UACC-62, < 10 nM. For the same compound, the ΔTm in the test with Nucleic Acid [1] was determined as 11 °C; in the test on Nucleic Acid [2], 12.5 °C.

Turning to `COc1cc2c(cc1O)N=C[C@@H]1CCCN1C2=O`, the ΔTm in the test on Nucleic Acid [1] is 0.4 °C; with Nucleic Acid [2] it was 0.7 °C.

For the compound `COc1cc2c(cc1OCCNC(=O)c1cccc3cc4ccccc4nc13)N=C[C@@H]1CCCN1C2=O`, the ΔTm in the test on Nucleic Acid [1] came to 3.1 °C; in the test on Nucleic Acid [2] it was 5 °C.

Regarding `COc1cc2c(cc1OCCCNC(=O)c1cccc3cc4ccccc4nc13)N=C[C@@H]1CCCN1C2=O`, the shift in melting temperature (ΔTm) in the test on Nucleic Acid [1] was found to be 5.9 °C; in the test on Nucleic Acid [2] it was 7.7 °C.

Take `COc1cc2c(cc1OCCNC(=O)c1cccc3c(O)c4ccccc4nc13)N=C[C@@H]1CCCN1C2=O`: the ΔTm with Nucleic Acid [1] was determined as 4.7 °C; in the test with Nucleic Acid [2] it was 5.7 °C; in the test listed under Bos taurus [3] it was 4.7 °C; in the test listed under Bos taurus [4] it was 5.7 °C.
